Calls of active or inactive are those of the source. No cut-off for these calls is given here.
Columns and labels:
Echinochloa crus-galli [1] = assay: Herbicidal activity against Echinochloa crus-galli (barnyard grass) at 1.5 kg/ha postemergence treatment measured after 10 days by glasshouse test; format: functional; details: post-emergence, 240 h
Outline: (§1)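 Glasshouse pre/postemergence test, each treatment in triplicate. Above-ground fresh weight measured 10 days after treatment. Result expressed as percent inhibition versus control, from 0 (no control) to 100 (complete control); glyphosate used as positive control.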

Brassica napus [2] = assay: Herbicidal activity against Brassica napus (oilseed rape) at 1.5 kg/ha postemergence treatment measured after 10 days by glasshouse test; format: functional; details: post-emergence, 240 h; outline: as §1
Alternaria solani = assay: Fungicidal activity against Alternaria solani assessed as inhibition of mycelia growth at 2 ppm; format: functional, organism-based
Outline: (§2)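 Mycelial growth test in 96-well plates: compound incorporated into artificial growth medium at 2 ppm, two replicates per rate. Each well scored 99 for complete, 55 for partial or 0 for no inhibition. Values are the mean across replicates; azoxystrobin and prochloraz used as positive controls.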

Aphididae = assay: Insecticidal activity against Aphididae (aphids) assessed as mortality at 1000 ppm by leaf-disk assay; format: functional, organism-based
Outline: (§3)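 Leaf-disk assay at 1000 ppm, three replicates. Plates kept 5–9 days in controlled-environment cabinets. Mortality judged against untreated wells: 99 for significant mortality, 0 otherwise. Values are the mean of three; thiamethoxam and indoxacarb used as positive controls.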

Uromyces viciae-fabae = assay: Fungicidal activity against Uromyces viciae-fabae assessed as inhibition of mycelia growth at 100 ppm; format: functional, organism-based
Outline: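 Leaf-piece assay on bean at 100 ppm, with compound applied before spore inoculation and two replicates. Each well scored 99 for complete inhibition, 55 for partial and 0 for none; value is the mean score across replicates.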

Zymoseptoria tritici = assay: Fungicidal activity against Zymoseptoria tritici assessed as inhibition of mycelia growth at 100 ppm; format: functional, organism-based
Botrytis cinerea = assay: Fungicidal activity against Botryotinia fuckeliana assessed as inhibition of mycelia growth at 2 ppm; format: functional, organism-based; outline: as §2
Brassica napus [3] = assay: Herbicidal activity against Brassica napus (oilseed rape) at 1.5 kg/ha preemergence treatment measured after 10 days by glasshouse test; format: functional; details: pre-emergence, 240 h; outline: as §1
Echinochloa crus-galli [4] = assay: Herbicidal activity against Echinochloa crus-galli (barnyard grass) at 1.5 kg/ha preemergence treatment measured after 10 days by glasshouse test; format: functional; details: pre-emergence, 240 h; outline: as §1
Heliothis virescens = assay: Insecticidal activity against Lepidoptera Heliothis virescens (tobacco budworm) assessed as mortality at 1000 ppm by leaf-disk assay; format: functional, organism-based; outline: as §3
Pythium dissimile = assay: Fungicidal activity against Pythium dissimile assessed as inhibition of mycelia growth at 2 ppm; format: functional, organism-based; outline: as §2
Phytophthora infestans = assay: Fungicidal activity against Phytophthora infestans assessed as inhibition of mycelia growth at 200 ppm; format: functional, organism-based
Fusarium graminearum = assay: Fungicidal activity against Fusarium graminearum assessed as inhibition of mycelia growth at 2 ppm; format: functional, organism-based; outline: as §2
Stellaria media [5] = assay: Herbicidal activity against Stellaria media assessed as growth inhibition at 1 kg/ha preemergence treatment by glasshouse test; format: functional; details: pre-emergence, read-out: GI
Outline: (§4)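 Glasshouse screen with pre- or postemergence application at 1.0 kg/ha. Result given as percent inhibition of plant growth; norflurazon and glyphosate used as controls.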

Lolium perenne [6] = assay: Herbicidal activity against Lolium perenne (perennial ryegrass) assessed as growth inhibition at 1 kg/ha preemergence treatment by glasshouse test; format: functional; details: pre-emergence, read-out: GI; outline: as §4
Poa annua = assay: Herbicidal activity against Poa annua assessed as growth inhibition at 32 ppm by 96-well plate test; format: functional; details: read-out: GI
Outline: (§5)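 96-well plate herbicide screen: Arabidopsis thaliana at 10 ppm and Poa annua at 32 ppm, two replicates. Plates incubated seven days in a controlled-environment cabinet. Each replicate scored 0 (no visible effect) or 99 (herbicidal effect); values are the mean of the two. Atrazine used as reference.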

Stellaria media [7] = assay: Herbicidal activity against Stellaria media assessed as growth inhibition at 1 kg/ha postemergence treatment by glasshouse test; format: functional; details: post-emergence, read-out: GI; outline: as §4
Arabidopsis thaliana = assay: Herbicidal activity against Arabidopsis thaliana assessed as growth inhibition at 10 ppm by 96-well plate test; format: functional; details: read-out: GI; outline: as §5
Amaranthus retroflexus [8] = assay: Herbicidal activity against Amaranthus retroflexus assessed as growth inhibition at 1 kg/ha postemergence treatment by glasshouse test; format: functional; details: post-emergence, read-out: GI; outline: as §4
Amaranthus retroflexus [9] = assay: Herbicidal activity against Amaranthus retroflexus assessed as growth inhibition at 1 kg/ha preemergence treatment by glasshouse test; format: functional; details: pre-emergence, read-out: GI; outline: as §4
Lolium perenne [10] = assay: Herbicidal activity against Lolium perenne (perennial ryegrass) assessed as growth inhibition at 1 kg/ha postemergence treatment by glasshouse test; format: functional; details: post-emergence, read-out: GI; outline: as §4
Digitaria sanguinalis [11] = assay: Herbicidal activity against Digitaria sanguinalis (hairy crabgrass) assessed as growth inhibition at 1 kg/ha postemergence treatment by glasshouse test; format: functional; details: post-emergence, read-out: GI; outline: as §4
Digitaria sanguinalis [12] = assay: Herbicidal activity against Digitaria sanguinalis (hairy crabgrass) assessed as growth inhibition at 1 kg/ha preemergence treatment by glasshouse test; format: functional; details: pre-emergence, read-out: GI; outline: as §4

| Structure (SMILES) | inhibition at 1500 g/ha (Echinochloa crus-galli [1]) | inhibition at 1500 g/ha (Brassica napus [2]) | inhibition (Alternaria solani) | mortality (Aphididae) | inhibition (Zymoseptoria tritici) | inhibition (Botrytis cinerea) | inhibition at 1500 g/ha (Brassica napus [3]) | inhibition at 1500 g/ha (Echinochloa crus-galli [4]) | mortality (Heliothis virescens) | inhibition (Pythium dissimile) | inhibition (Phytophthora infestans) | inhibition (Fusarium graminearum) | inhibition of growth at 1000 g/ha (Stellaria media [5]) | inhibition of growth at 1000 g/ha (Lolium perenne [6]) | inhibition of growth at 32 ppm (Poa annua) | inhibition of growth at 1000 g/ha (Stellaria media [7]) | inhibition of growth at 10 ppm (Arabidopsis thaliana) | inhibition of growth at 1000 g/ha (Amaranthus retroflexus [8]) | inhibition of growth at 1000 g/ha (Amaranthus retroflexus [9]) | inhibition of growth at 1000 g/ha (Lolium perenne [10]) | further results |
| --- | --- | --- | --- | --- | --- | --- | --- | --- | --- | --- | --- | --- | --- | --- | --- | --- | --- | --- | --- | --- | --- |
| CC(C)Nc1nc(Cl)nc(NCc2cnc(Br)s2)n1 | 10.4% | 10% | inactive | inactive | inactive | inactive | 5.2% | 11.3% | inactive | inactive | inactive | inactive |  |  |  |  |  |  |  |  | inhibition (Uromyces viciae-fabae): inactive |
| CSc1nc(NCc2ccc(F)cc2)nc(NC(C)C)n1 | 100% | 100% |  | inactive | inactive | inactive | 100% | 21.4% | inactive | inactive | inactive | inactive | 90% | 50% | 0% | 100% | 99% | 100% | 100% | 80% | inhibition of growth at 1000 g/ha (Digitaria sanguinalis [11]): 80%; inhibition of growth at 1000 g/ha (Digitaria sanguinalis [12]): 0% |
| CSc1nc(NCc2cnc(Br)s2)nc(NC(C)C)n1 | 92% | 100% |  |  |  |  | 87.1% | 74.6% |  |  |  |  |  |  |  |  |  |  |  |  |  |
| CC(C)Nc1nc(Cl)nc(NCC2CCCO2)n1 (configuration not stated) | 41.3% | 100% |  |  |  |  | 100% | 46.4% |  |  |  |  |  |  |  |  |  |  |  |  |  |
| CCNc1nc(Cl)nc(NC(C)C)n1 [ATRAZINE] | 100% | 100% | inactive |  |  | inactive | 100% | 100% | inactive | inactive | inactive | inactive | 90% | 80% | 0% | 100% | 99% | 100% | 100% | 100% | inhibition of growth at 1000 g/ha (Digitaria sanguinalis [11]): 70%; inhibition of growth at 1000 g/ha (Digitaria sanguinalis [12]): 0% |

Reference: ChEMBL document CHEMBL3046679, “Design, synthesis, and biological activities of arylmethylamine substituted chlorotriazine and methylthiotriazine compounds” (J Agric Food Chem, 2011)
